These results are taken from ChEMBL document CHEMBL4699394, “Insights into structural and physicochemical properties required for beta-hematin inhibition of privileged triarylimidazoles” (RSC Med Chem, 2020).

For series [1], the system named is HeLa. Description: Cytotoxicity against human HeLa cells assessed as reduction in cell viability at 20 uM incubated for 48 hrs by FACS analysis. It is filed as cell-based.
The subject of series [2] is Hemozoin. Description: Inhibition of beta-hematin formation assessed as reduction in hemozoin formation incubated for 20 hrs by NP40 detergent-mediated assay. In a few lines: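 In vitro β-hematin formation assay buffered at acidic pH 4.8 to mimic the parasite digestive vacuole. IC50 is the mean of experiments run in technical triplicate.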
Series [3] has as its system Plasmodium falciparum. Description: Antimalarial activity against Plasmodium falciparum 3D7 infected in human Erythrocyte assessed as plasmodial growth at 20 uM incubated for 48 hrs by FACS analysis relative to control. It is filed as functional.
The test system of series [4] is Plasmodium falciparum. Kind of series: Antimalarial activity against Plasmodium falciparum 3D7 infected in human Erythrocyte assessed as reduction in plasmodial growth incubated for 48 hrs by FACS analysis. The series is classed as functional, organism-based. Particulars: 3D7, Erythrocyte; call rule not given here. In a few lines:
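Dose-response IC50 against P. falciparum 3D7. Only compounds that reduced parasite viability below 10% in a 20 μM, 48 h single-concentration screen were tested. IC50 is the mean of experiments run in technical triplicate.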
A general note: Flow cytometry measures light scatter and fluorescence of single cells or particles in a stream.

Structures are written as SMILES.

For orientation: IC50 means the concentration needed to halve the response being measured. For the compound `c1ccc(-c2nc(-c3ccco3)[nH]c2-c2ccccc2)cc1`, the Activity result in series [1] is listed as “Non-Toxic”. Besides, the IC50 in series [2] (read-out: IC50) worked out at 401 µM.

Take `Cc1ccc(-c2nc(-c3ccccc3)c(-c3ccccc3)[nH]2)cc1`: the Activity result in series [1] is “Non-Toxic”. In series [2] (read-out: IC50), the IC50 stood at 156 µM.

As to `O=[N+]([O-])c1cccc(-c2nc(-c3ccc(Cl)cc3)c(-c3ccccc3)[nH]2)c1`, the Activity entry in series [1] is on record as “Non-Toxic”. In addition, the 50% inhibitory concentration (IC50) in series [2] (read-out: IC50) was over 500 µM.

On to `Clc1ccc(-c2nc(-c3ccccc3)[nH]c2-c2ccccc2)cc1`, for which, in series [1], the Activity result is reported as “Non-Toxic”. The IC50 in series [2] (read-out: IC50) was over 500 µM.

Regarding `Clc1cccc(-c2nc(-c3ccccc3)c(-c3ccccc3)[nH]2)c1`, the Activity entry in series [1] is reported as “Non-Toxic”. Moreover, the IC50 result in series [2] was “Not Active”.

As to `c1ccc(-c2nc(-c3c[nH]c4ccccc34)[nH]c2-c2ccccc2)cc1`, in series [1], the Activity entry is reported as “Non-Toxic”. Moreover, the IC50 in series [2] (read-out: IC50) stood at 72.8 µM.

Take `Clc1ccc(-c2nc(-c3ccc(Cl)cc3)c(-c3ccccc3)[nH]2)cc1`: the Activity entry in series [1] is “Non-Toxic”. Further, the IC50 in series [2] (read-out: IC50) is 39 µM.

Take `CCC(CC)c1nc(-c2ccccc2)c(-c2ccccc2)[nH]1`: the results for the Activity entry in series [1] and in series [3] were “Non-Toxic” and under 10%, respectively. In addition, the IC50 in series [4] is 11 µM; in series [2], “Not Active”.

Consider `Fc1ccccc1-c1nc(-c2ccccc2)c(-c2ccccc2)[nH]1`, for which, in series [1], the Activity result is on record as “Non-Toxic”. For the same compound, the IC50 in series [2] (read-out: IC50) is over 500 µM.

For `Clc1ccc(-c2nc(-c3ccccc3)c(-c3ccccc3)[nH]2)cc1`, the Activity result in series [1] was “Non-Toxic”. For the same compound, the IC50 result in series [2] is “Not Active”.

As to `COc1ccc(-c2nc(-c3ccc(Cl)cc3)c(-c3ccccc3)[nH]2)cc1`, the Activity result in series [1] is given as “Non-Toxic”; in series [3], under 10%. For the same compound, the IC50 in series [4] turned out to be 11 µM; in series [2] (read-out: IC50) it was 20.5 µM.

As for `CCN(CC)CCCC(C)Nc1ccnc2cc(Cl)ccc12` (configuration not stated) [CHLOROQUINE], the IC50 in series [2] (read-out: IC50) worked out at 16.9 µM.

For `Clc1ccc(-c2nc(-c3ccc(Br)cc3)[nH]c2-c2ccccc2)cc1`, the values for the Activity entry in series [1] and in series [3] were “Non-Toxic” and under 10%, respectively. The half-maximal inhibitory concentration (IC50) in series [4] was determined as 8 µM; in series [2] (read-out: IC50), 28.8 µM.

In the case of `Fc1cccc(-c2nc(-c3ccccc3)c(-c3ccccc3)[nH]2)c1`, the Activity entry in series [1] was “Non-Toxic”. Further, the IC50 result in series [2] is on record as “Not Active”.

Take `COc1ccccc1-c1nc(-c2ccccc2)c(-c2ccccc2)[nH]1`: the Activity entry in series [1] is “Non-Toxic”. Besides, the IC50 entry in series [2] is “Not Active”.

As to `c1ccc(-c2nc(-c3ccc4ccccc4c3)[nH]c2-c2ccccc2)cc1`, the Activity result in series [1] was “Non-Toxic”. The IC50 entry in series [2] is given as “Not Active”.

For the compound `Fc1ccccc1-c1nc(-c2ccc(Cl)cc2)c(-c2ccccc2)[nH]1`, in series [1], the Activity result was “Non-Toxic”. In addition, the half-inhibitory concentration (IC50) in series [2] (read-out: IC50) was over 500 µM.

`COc1ccc(-c2nc(-c3ccc(Br)cc3)c(-c3ccccc3)[nH]2)cc1`: the Activity entry is recorded as “Non-Toxic” in series [1] and under 10% in series [3]. For the same compound, the half-maximal inhibitory concentration (IC50) in series [4] came to 1.5 µM; in series [2] (read-out: IC50), 20.3 µM.

As for `Fc1ccc(-c2nc(-c3ccc(Cl)cc3)c(-c3ccccc3)[nH]2)cc1`, the Activity result was “Non-Toxic” in series [1] and under 10% in series [3]. The IC50 came out at 6.5 µM in series [4] and 28 µM in series [2] (read-out: IC50).

Regarding `COc1ccc(-c2nc(-c3ccccc3)c(-c3ccccc3)[nH]2)cc1`, the Activity result in series [1] is recorded as “Non-Toxic”. Further, in series [2] (read-out: IC50), the IC50 came out at 48.1 µM.

In the case of `Brc1ccc(-c2nc(-c3ccccc3)c(-c3ccccc3)[nH]2)cc1`, the Activity entry in series [1] is on record as “Non-Toxic”. For the same compound, the IC50 in series [2] (read-out: IC50) was found to be 489 µM.

Turning to `O=[N+]([O-])c1cccc(-c2nc(-c3ccccc3)c(-c3ccccc3)[nH]2)c1`, the Activity result in series [1] is recorded as “Non-Toxic”. The IC50 entry in series [2] is “Not Active”.

For `O=[N+]([O-])c1ccccc1-c1nc(-c2ccccc2)c(-c2ccccc2)[nH]1`, in series [1], the Activity result is on record as “Non-Toxic”. Moreover, in series [2], the IC50 result is recorded as “Not Active”.

`Cc1ccccc1-c1nc(-c2ccccc2)c(-c2ccccc2)[nH]1`: in series [1], the Activity result is given as “Non-Toxic”. Besides, the concentration for half-maximal inhibition (IC50) in series [2] (read-out: IC50) is over 500 µM.

With `Brc1ccc(-c2nc(-c3ccc(Br)cc3)c(-c3ccccc3)[nH]2)cc1`, in series [1], the Activity result is “Non-Toxic”. For the same compound, the IC50 in series [2] (read-out: IC50) amounted to 54.2 µM.

With `Brc1ccc(-c2nc(-c3ccccc3)[nH]c2-c2ccccc2)cc1`, the Activity result in series [1] is “Non-Toxic”. Further, the concentration for half-maximal inhibition (IC50) in series [2] (read-out: IC50) worked out at 294 µM.

For `c1ccc(-c2nc(C3CCCCC3)[nH]c2-c2ccccc2)cc1`, in series [1], the Activity entry was “Non-Toxic”. Also, the 50% inhibitory concentration (IC50) in series [2] (read-out: IC50) was over 500 µM.

In the case of `Brc1ccc(-c2nc(-c3ccccc3)[nH]c2-c2ccc(Br)cc2)cc1`, the Activity result was “Non-Toxic” in series [1] and under 10% in series [3]. Besides, the half-inhibitory concentration (IC50) in series [4] was 13 µM; in series [2] it was “Not Active”.
